ChEMBL document CHEMBL1132926, “2-amino-2-oxazolines as subtype selective alpha(2) adrenoceptor agonists” (J Med Chem, 2000)
Activity calls are given as the source filed them. The rule behind the calls is not given here.

What was measured:
[1] = biological target: T1, Alpha-2A adrenergic receptor (Homo sapiens, UniProt P08913); assay: Inhibitory constant against human Alpha-2A adrenergic receptor expressed in LM(tk-) cells using [3H]rauwolscine; type: cell-based
T1 sequence (P08913 whole entry): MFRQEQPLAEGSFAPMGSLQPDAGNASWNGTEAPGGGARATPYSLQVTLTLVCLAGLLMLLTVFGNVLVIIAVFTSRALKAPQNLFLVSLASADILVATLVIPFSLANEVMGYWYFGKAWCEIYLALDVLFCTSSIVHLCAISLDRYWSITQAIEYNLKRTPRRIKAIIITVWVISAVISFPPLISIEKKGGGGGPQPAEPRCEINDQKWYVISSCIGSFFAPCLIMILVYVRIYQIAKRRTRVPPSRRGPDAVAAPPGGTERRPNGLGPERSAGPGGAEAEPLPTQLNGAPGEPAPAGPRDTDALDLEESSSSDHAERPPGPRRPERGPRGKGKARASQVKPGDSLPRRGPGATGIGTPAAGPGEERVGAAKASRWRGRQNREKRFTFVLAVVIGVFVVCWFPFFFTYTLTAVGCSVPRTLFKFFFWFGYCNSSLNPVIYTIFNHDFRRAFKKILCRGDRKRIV
How it was run: (§1)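 Equilibrium competition binding against [3H]rauwolscine on membranes from cultured cells stably transfected with cloned human alpha2 subtypes: alpha2A and alpha2C in LM(tk-) cells, alpha2B in Y-1 cells. Equilibrium inhibition constants were estimated by nonlinear regression and reported as pKi.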

[2] = biological target: T2, Alpha-2B adrenergic receptor (Homo sapiens, UniProt P18089); assay: Inhibitory constant against human Alpha-2B adrenergic receptor expressed in Y-1 cells using [3H]rauwolscine; type: cell-based; how it was run: as §1
T2 sequence (P18089 whole entry): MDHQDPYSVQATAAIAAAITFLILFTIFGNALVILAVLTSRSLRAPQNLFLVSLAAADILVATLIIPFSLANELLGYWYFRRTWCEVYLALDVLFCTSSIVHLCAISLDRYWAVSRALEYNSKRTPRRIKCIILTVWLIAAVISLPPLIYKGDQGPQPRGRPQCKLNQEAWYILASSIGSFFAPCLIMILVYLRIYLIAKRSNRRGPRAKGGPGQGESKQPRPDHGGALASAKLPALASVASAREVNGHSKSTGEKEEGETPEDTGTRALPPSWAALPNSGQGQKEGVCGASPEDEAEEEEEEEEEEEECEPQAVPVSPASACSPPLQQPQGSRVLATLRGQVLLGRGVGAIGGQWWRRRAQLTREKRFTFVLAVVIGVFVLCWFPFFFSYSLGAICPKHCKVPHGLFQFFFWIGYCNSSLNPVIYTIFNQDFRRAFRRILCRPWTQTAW

[3] = biological target: T3, Alpha-2C adrenergic receptor (Homo sapiens, UniProt P18825); assay: Alpha-2C adrenergic receptor agonism measured as ability to inhibit forskolin-stimulated synthesis of cAMP; type: functional
T3 sequence (P18825 whole entry): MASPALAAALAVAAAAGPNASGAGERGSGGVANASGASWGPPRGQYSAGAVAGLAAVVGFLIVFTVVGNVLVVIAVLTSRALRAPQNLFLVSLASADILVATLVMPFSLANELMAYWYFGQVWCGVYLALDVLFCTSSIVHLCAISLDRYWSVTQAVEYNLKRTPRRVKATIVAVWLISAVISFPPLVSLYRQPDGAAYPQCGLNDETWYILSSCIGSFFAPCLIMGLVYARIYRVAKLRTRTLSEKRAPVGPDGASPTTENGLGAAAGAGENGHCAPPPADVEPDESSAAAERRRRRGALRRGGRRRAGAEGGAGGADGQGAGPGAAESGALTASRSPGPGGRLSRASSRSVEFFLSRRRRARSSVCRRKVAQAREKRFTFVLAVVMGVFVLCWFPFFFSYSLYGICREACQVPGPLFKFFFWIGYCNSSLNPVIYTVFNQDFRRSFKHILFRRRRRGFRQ

[4] = biological target: T1, Alpha-2A adrenergic receptor; assay: Alpha-2A adrenergic receptor agonism measured as ability to inhibit forskolin-stimulated synthesis of cAMP; type: functional
[5] = biological target: T3, Alpha-2C adrenergic receptor; assay: Inhibitory constant determined using [3H]rauwolscine in LM(tk-) cells stably transfected with cloned human Alpha-2C adrenergic receptor; type: cell-based; how it was run: as §1
[6] = biological target: T2, Alpha-2B adrenergic receptor; assay: (§2) Alpha-2B adrenergic receptor agonism measured as ability to inhibit forskolin-stimulated synthesis of cAMP; type: functional
[7] = biological target: T4, Alpha-2C adrenergic receptor (Homo sapiens) (UniProt P18825); assay: Alpha2c receptor agonism measured as ability to inhibit forskolin-stimulated synthesis of cAMP; NA=not active; type: functional
T4 sequence (whole entry): T3 sequence (P18825 whole entry)

[8] = biological target: T5, Alpha-2B adrenergic receptor (Homo sapiens) (UniProt P18089); assay: Alpha-2B adrenergic receptor agonism measured as ability to inhibit forskolin-stimulated synthesis of cAMP; NA=not active; type: functional
T5 sequence (whole entry): T2 sequence (P18089 whole entry)

[9] = biological target: T3, Alpha-2C adrenergic receptor; assay: Inhibitory constant, using [3H]rauwolscine in LM(tk-) cells stably transfected with cloned human Alpha-2C adrenergic receptor; type: cell-based; how it was run: as §1
[10] = biological target: T6, Alpha-2A adrenergic receptor (Homo sapiens) (UniProt P08913); assay: Alpha-2A adrenergic receptor agonism measured as ability to inhibit forskolin-stimulated synthesis of cAMP; NA=not active; type: functional
T6 sequence (whole entry): T1 sequence (P08913 whole entry)

[11] = biological target: T3, Alpha-2C adrenergic receptor; assay: (§3) Alpha2c receptor agonism measured as ability to inhibit forskolin-stimulated synthesis of cAMP; type: functional
[12] = biological target: T4, Alpha-2C adrenergic receptor (Homo sapiens); assay: Alpha-2C adrenergic receptor agonism measured as ability to inhibit forskolin-stimulated synthesis of cAMP; NA=not active; type: functional
[13] = biological target: T5, Alpha-2B adrenergic receptor (Homo sapiens); assay: Alpha2b receptor agonism measured as ability to inhibit forskolin-stimulated synthesis of cAMP; NA=not active; type: functional
[14] = biological target: T6, Alpha-2A adrenergic receptor (Homo sapiens); assay: Alpha2a receptor agonism measured as ability to inhibit forskolin-stimulated synthesis of cAMP; type: functional
[15] = biological target: T4, Alpha-2C adrenergic receptor (Homo sapiens); assay: as §3; type: functional
[16] = biological target: T5, Alpha-2B adrenergic receptor (Homo sapiens); assay: as §2; type: functional
[17] = biological target: T5, Alpha-2B adrenergic receptor (Homo sapiens); assay: Alpha2b receptor agonism measured as ability to inhibit forskolin-stimulated synthesis of cAMP;NA=not active; type: functional
[18] = biological target: T4, Alpha-2C adrenergic receptor (Homo sapiens); assay: Alpha2c receptor agonism measured as ability to inhibit forskolin-stimulated synthesis of cAMP; NA=not active (IA< 0.3); type: functional
[19] = biological target: T5, Alpha-2B adrenergic receptor (Homo sapiens); assay: Alpha-2B adrenergic receptor agonism measured as ability to inhibit forskolin-stimulated synthesis of cAMP; NA=not active (IA< 0.3); type: functional

SMILES | Ki [1] [nM] | Ki [2] [nM] | EC50 [4] [nM] | NA [8] | Ki [9] [nM] | EC50 [11] [nM] | alpha-2A agonist activity [10] | also measured
CCC[C@H]1CCCC[C@@H]1NC1=NCCO1 | 2.95 | 5.89 | 1.62 | – | – | – | – | EC50 [3]: 4.07 nM; Ki [5]: 24.5 nM; EC50 [6]: 9.33 nM
c1ccc([C@H]2CCCC[C@@H]2NC2=NCCO2)cc1 | 18.2 | 22.4 | – | inactive | 52.5 | – | inactive | NA [12]: inactive
CCC[C@H]1C2CCC(C2)[C@H]1NC1=NCCO1 (some centres not stated) | 28.2 | 91.2 | 11 | – | 123 | 21.4 | – | Intrinsic activity [14]: 0.9; Intrinsic activity [15]: 0.9; Intrinsic activity [16]: 0.4; EC50 [6]: 562 nM
C(=C\c1ccccc1)/C[C@H]1C2CCC(C2)[C@H]1NC1=NCCO1 (some centres not stated) | 15.8 | 102 | 70.8 | – | 85.1 | 2 | – | NA [13]: inactive

More lines, in order of falling Ki [1], values ahead:

Ki [1] [nM] | Ki [2] [nM] | EC50 [4] [nM] | NA [8] | Ki [9] [nM] | EC50 [11] [nM] | alpha-2A agonist activity [10] | SMILES | also measured
30.9 | 141 | 34.7 | – | 123 | 60.3 | – | c1ccc(CCC[C@H]2C3CCC(C3)[C@H]2NC2=NCCO2)cc1 (some centres not stated) | NA [13]: inactive
20.9 | 40.7 | – | – | 66.1 | – | inactive | c1ccc(C[C@H]2CCCC[C@@H]2NC2=NCCO2)cc1 | NA [18]: inactive; NA [19]: inactive
15.1 | 32.4 | – | inactive | 32.4 | 26.9 | inactive | c1ccc(CCC[C@H]2CCCC[C@@H]2NC2=NCCO2)cc1 | –
13.8 | 40.7 | – | – | 79.4 | 13.8 | inactive | c1ccc(C[C@H]2C3CCC(C3)[C@H]2NC2=NCCO2)cc1 (some centres not stated) | NA [17]: inactive
1.45 | 6.92 | – | inactive | 10.7 | – | – | c1ccc(CC[C@H]2CCCC[C@@H]2NC2=NCCO2)cc1 | NA [7]: inactive; NA [10]: inactive
